The values that follow come from ChEMBL document CHEMBL4477254, “Synthesis and biological evaluation of some novel triazole hybrids of curcumin mimics and their selective anticancer activity against breast and prostate cancer cell lines” (Bioorg Med Chem Lett, 2016).

The test system of data set [1] is PC-3. Kind of data set: Cell cycle arrest in human PC3 cells assessed as accumulation at S phase at 4.8 uM after 24 hrs by propidium iodide staining based flow cytometry (reference value: 25.01%). The format is functional. The method, boiled down: (§1)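 Cells treated 24 h with test compound, MCF-7 at various concentrations and PC-3 at various concentrations; cells harvested, stained with propidium iodide and acquired by flow cytometry for cell cycle phase distribution.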
On the technique in general: A flow cytometer gives signals particle by particle.

The test system of data set [2] is PC-3. In words: Induction of apoptosis in human PC3 cells assessed as early apoptotic cells at 4.8 uM after 24 hrs by annexin V-FITC/propidium iodide staining based flow cytometry (reference value: 4.44%). The format is functional. The method, boiled down: (§2)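 MCF-7 cells exposed to 3, 6 or 9 μM and PC-3 cells to 4.8 or 8.8 μM for 24 h, then harvested and dual-stained with Annexin V-FITC/PI and read by flow cytometry. Gates: live AnnexinV⁻/PI⁻, early apoptotic AnnexinV⁺/PI⁻, necrotic AnnexinV⁻/PI⁺.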

For data set [3], the system named is PC-3. In words: Induction of apoptosis in human PC3 cells assessed as viable cells at 8.8 uM after 24 hrs by annexin V-FITC/propidium iodide staining based flow cytometry (reference value: 92.24%). The data set is classed as functional. Conditions: PC-3, 24 h, read-out: Activity. The method, boiled down: as §2
Data set [4] concerns PC-3. Kind of data set: Induction of apoptosis in human PC3 cells assessed as early apoptotic cells at 8.8 uM after 24 hrs by annexin V-FITC/propidium iodide staining based flow cytometry (reference value: 4.44%). The format is functional. The method, boiled down: as §2
Data set [5] concerns PC-3. Kind of data set: Induction of apoptosis in human PC3 cells assessed as late apoptotic cells at 8.8 uM after 24 hrs by annexin V-FITC/propidium iodide staining based flow cytometry (reference value: 0.80%). The data set is classed as functional. The method, boiled down:
as §2

Data set [6] has as its system PC-3. In words: Induction of apoptosis in human PC3 cells assessed as necrotic cells at 8.8 uM after 24 hrs by annexin V-FITC/propidium iodide staining based flow cytometry (reference value: 2.52%). The format is functional. The method, boiled down: as §2
The subject of data set [7] is PC-3. Kind of data set: Induction of mitochondrial membrane depolarization in human PC3 cells at 8.8 uM after 24 hrs by JC-1 staining based flow cytometry (reference value: 4.51%). The format is functional.
Data set [8] relates to PC-3. In words: Decrease in PCNA levels in human PC3 cells at 4.8 to 8.8 uM after 24 hrs by Western blot analysis. The format is functional, cell-based. The method, boiled down: (§3)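 MCF-7 or PC-3 cells treated with compound for 24 h, harvested; PCNA, Bax and Bcl-2 protein expression checked by Western blotting.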
Data set [9] relates to PC-3. In words: Increase in Bax expression in human PC3 cells at 4.8 to 8.8 uM after 24 hrs by Western blot analysis. The data set is classed as functional, cell-based. The method, boiled down:
as §3
Background: In western blotting, separated proteins are transferred to a membrane and probed.

Data set [10] is described as follows: Drug metabolism in liver microsomes (unknown origin) assessed as compound remaining at 8 ug/ml after 5 mins in presence of NADPH by UPLC analysis. The note with it: read-out: Drug metabolism. The data set is classed as ADME, Microsome. The method, boiled down: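 Microsomal metabolic stability; percentage of compound remaining intact measured after 5 min incubation in presence of microsomes.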
In general terms: Liver microsomes are vesicles of endoplasmic reticulum, rich in cytochrome P450 enzymes.

Data set [11] can be described thus: Elimination rate constant in liver microsomes (unknown origin) at 8 ug/ml measured up to 60 mins by UPLC analysis. The format is ADME, Microsome.
The subject of data set [12] is MCF7. Kind of data set: Cell cycle arrest in human MCF7 cells assessed as accumulation at G2/M phase at 3 uM after 24 hrs by propidium iodide staining based flow cytometry (reference value: 20.30%). The format is functional. The method, boiled down:
as §1

The subject of data set [13] is MCF7. In words: Cell cycle arrest in human MCF7 cells assessed as accumulation at S phase at 3 uM after 24 hrs by propidium iodide staining based flow cytometry (reference value: 34.03%). The data set is classed as functional. The method, boiled down: as §1
Data set [14] concerns MCF7. In words: Cell cycle arrest in human MCF7 cells assessed as accumulation at G0/G1 phase at 6 uM after 24 hrs by propidium iodide staining based flow cytometry (reference value: 45.67%). The format is functional. The method, boiled down: as §1
In data set [15] the test system is MCF7. Kind of data set: Cell cycle arrest in human MCF7 cells assessed as accumulation at G2/M phase at 6 uM after 24 hrs by propidium iodide staining based flow cytometry (reference value: 20.30%). The data set is classed as functional. The method, boiled down:
as §1

Data set [16] has as its system MCF7. Kind of data set: Cell cycle arrest in human MCF7 cells assessed as accumulation at S phase at 6 uM after 24 hrs by propidium iodide staining based flow cytometry (reference value: 34.03%). The data set is classed as functional. The method, boiled down:
as §1

Data set [17] concerns MCF7. In words: Cell cycle arrest in human MCF7 cells assessed as accumulation at G2/M phase at 9 uM after 24 hrs by propidium iodide staining based flow cytometry (reference value: 20.30%). The format is functional. The method, boiled down: as §1
For data set [18], the system named is MCF7. Kind of data set: Induction of morphological changes in human MCF7 cells assessed as decrease in cell number at 1 to 6 uM after 24 hrs by phase contrast microscopy. The data set is classed as functional, cell-based. The method, boiled down: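 Cells were exposed to a range of concentrations for 24 h. Cell number and morphology, including detachment from the surface, were assessed by phase-contrast microscopy at 10X magnification.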

The subject of data set [19] is MCF7. In words: Induction of apoptosis in human MCF7 cells assessed as viable cells at 3 uM after 24 hrs by annexin V-FITC/propidium iodide staining based flow cytometry (reference value: 82.63%). The data set is classed as functional. Conditions: MCF7, 24 h, read-out: Activity. The method, boiled down: (§4)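 Apoptosis by Annexin V-FITC/PI dual staining: MCF-7 cells treated 24 h at 3, 6 and 9 µM, then harvested, stained and acquired by flow cytometry; early apoptotic = AnnexinV+/PI−, live = AnnexinV−/PI−, necrotic = AnnexinV−/PI+.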

Data set [20] has as its system MCF7. Kind of data set: Induction of apoptosis in human MCF7 cells assessed as early apoptotic cells at 3 uM after 24 hrs by annexin V-FITC/propidium iodide staining based flow cytometry (reference value: 7.36%). The format is functional. The method, boiled down:
as §4

Data set [21] deals with MCF7. Kind of data set: Induction of apoptosis in human MCF7 cells assessed as late apoptotic cells at 3 uM after 24 hrs by annexin V-FITC/propidium iodide staining based flow cytometry (reference value: 5.25%). The format is functional. The method, boiled down: as §4
Data set [22] has as its system MCF7. Kind of data set: Induction of apoptosis in human MCF7 cells assessed as early apoptotic cells at 6 uM after 24 hrs by annexin V-FITC/propidium iodide staining based flow cytometry (reference value: 7.36%). The format is functional. The method, boiled down:
as §4

The subject of data set [23] is MCF7. In words: Induction of apoptosis in human MCF7 cells assessed as necrotic cells at 6 uM after 24 hrs by annexin V-FITC/propidium iodide staining based flow cytometry (reference value: 4.76%). The format is functional. The method, boiled down: as §4
For data set [24], the system named is MCF7. Kind of data set: Induction of apoptosis in human MCF7 cells assessed as viable cells at 9 uM after 24 hrs by annexin V-FITC/propidium iodide staining based flow cytometry (reference value: 82.63%). The format is functional. Conditions: MCF7, 24 h, read-out: Activity. The method, boiled down:
as §2

Data set [25] deals with MCF7. In words: Induction of apoptosis in human MCF7 cells assessed as early apoptotic cells at 9 uM after 24 hrs by annexin V-FITC/propidium iodide staining based flow cytometry (reference value: 7.36%). The format is functional. The method, boiled down:
as §4

The subject of data set [26] is MCF7. Kind of data set: Induction of apoptosis in human MCF7 cells assessed as late apoptotic cells at 9 uM after 24 hrs by annexin V-FITC/propidium iodide staining based flow cytometry (reference value: 5.25%). The format is functional. The method, boiled down: as §4
Data set [27] relates to MCF7. In words: Induction of apoptosis in human MCF7 cells assessed as necrotic cells at 9 uM after 24 hrs by annexin V-FITC/propidium iodide staining based flow cytometry (reference value: 4.76%). The format is functional. The method, boiled down: as §4
The test system of data set [28] is MCF7. Kind of data set: Induction of mitochondrial membrane depolarization in human MCF7 cells at 3 uM after 24 hrs by JC-1 staining based flow cytometry (reference value: 11%). The format is functional.
In data set [29] the test system is MCF7. Kind of data set: Decrease in PCNA levels in human MCF7 cells at 3 to 9 uM after 24 hrs by Western blot analysis. The format is functional, cell-based. The method, boiled down:
as §3

Data set [30] can be described thus: Intrinsic clearance in liver microsomes (unknown origin) assessed per mg of protein at 5 ug/ml in presence of NADPH by UPLC analysis. The format is ADME, Microsome.
The nature of data set [31]: Intrinsic hepatic clearance in liver microsomes (unknown origin) assessed per mg of protein at 5 ug/ml in presence of NADPH by UPLC analysis. The note with it: read-out: CLH (converted). The format is ADME, Microsome.

SMILES strings stand for the structures. Calls of active or inactive are those of the source. The rule behind the calls is not given here.

Take `Cc1ccc(/C=C2\CN(Cc3cn(Cc4ccccc4F)nn3)C/C(=C\c3ccc(C)cc3)C2=O)cc1`: the Activity with PC-3 [1] is recorded as 21.02%; in the data set with PC-3 [2], 13.02%; in the data set with PC-3 [4], 17.54%; with PC-3 [5], 0.88%; in the data set on PC-3 [6], 0.75%; with PC-3 [7], 32.02%. The viability at 8.8 µM in the data set on PC-3 [3] came out at 80.8%. Besides, the result in the data set with PC-3 [8] and in the data set on PC-3 [9] was Active. The remaining at 5 min, 8 ug/ml in data set [10] worked out at 66%. The same compound showed a k el at 1 h, 8 ug/ml in data set [11] of 0.000733 s⁻¹.

`O=C1/C(=C/c2ccccc2F)CN(Cc2cn(Cc3ccc(F)cc3)nn2)C/C1=C\c1ccccc1F`: the Activity in the data set with MCF7 [12] is 25.7%; in the data set with MCF7 [13] it was 36.03%; in the data set on MCF7 [14] it was 11.97%; in the data set on MCF7 [15] it was 43.6%; in the data set on MCF7 [16], 44.43%; in the data set on MCF7 [17], 35.11%. Also, the Activity in the data set with MCF7 [20] is 25.08%; with MCF7 [21], 16.3%; in the data set with MCF7 [22] it was 30.56%; in the data set on MCF7 [23] it was 4.28%; in the data set on MCF7 [25], 30.88%; in the data set on MCF7 [26], 19.59%. For the same compound, the Activity came to 9.22% in the data set on MCF7 [27] and 66.45% with MCF7 [28]. Further, the result with MCF7 [18] and in the data set on MCF7 [29] was Active. The viability at 3 µM in the data set on MCF7 [19] is 52.4%. Besides, the viability at 9 µM in the data set with MCF7 [24] was found to be 40.3%. In addition, the CLint in data set [30] came out at 176 µL/min/mg. Moreover, the CLint scaled at 5 ug/ml in data set [31] was 317 L/h/kg.
